What was measured:
[1] = molecular target: Histone acetyltransferase p300 (Homo sapiens) (UniProt Q09472); assay: Inhibition of recombinant human p300 catalytic domain (1284 to 1673 aa) using histone H3 at 100 uM after 1 hr by radiochemical assay in presence of [acetyl-3H]-acetyl coenzyme A
[2] = molecular target: Histone acetyltransferase KAT2B (Homo sapiens) (UniProt Q92831); assay: Inhibition of recombinant human PCAF catalytic domain (492 to 658 aa) using histone H3 at 100 uM after 1 hr by radiochemical assay in presence of [acetyl-3H]-acetyl coenzyme A
[3] = molecular target: Histone acetyltransferase p300 (Homo sapiens) (UniProt Q09472); assay: Inhibition of recombinant human p300 catalytic domain (1284 to 1673 aa) using histone H3 at 400 uM after 1 hr by radiochemical assay in presence of [acetyl-3H]-acetyl coenzyme A
[4] = molecular target: Histone acetyltransferase p300 (Homo sapiens) (UniProt Q09472); assay: Inhibition of recombinant human p300 catalytic domain (1284 to 1673 aa) using histone H3 at 200 uM after 1 hr by radiochemical assay in presence of [acetyl-3H]-acetyl coenzyme A
[5] = tested on: HCT-116; assay: Induction of apoptosis in human HCT116 cells at 100 uM after 30 hrs by FACS analysis relative to control; type: functional
Procedure, shortened: (§1)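 Cells cultured at 37 °C, 5% CO2 in RPMI-1640 plus 10% heat-inactivated FBS and antibiotics; treated 30 h; apoptosis read by FACS as the pre-G1 population, compared with untreated control.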

[6] = tested on: U-937; assay: Induction of apoptosis in human U937 cells at 100 uM after 30 hrs by FACS analysis relative to control; type: functional; procedure, shortened: as §1

Histone acetyltransferase p300 (Homo sapiens), sequence (Q09472 whole entry, the tested form may be a part): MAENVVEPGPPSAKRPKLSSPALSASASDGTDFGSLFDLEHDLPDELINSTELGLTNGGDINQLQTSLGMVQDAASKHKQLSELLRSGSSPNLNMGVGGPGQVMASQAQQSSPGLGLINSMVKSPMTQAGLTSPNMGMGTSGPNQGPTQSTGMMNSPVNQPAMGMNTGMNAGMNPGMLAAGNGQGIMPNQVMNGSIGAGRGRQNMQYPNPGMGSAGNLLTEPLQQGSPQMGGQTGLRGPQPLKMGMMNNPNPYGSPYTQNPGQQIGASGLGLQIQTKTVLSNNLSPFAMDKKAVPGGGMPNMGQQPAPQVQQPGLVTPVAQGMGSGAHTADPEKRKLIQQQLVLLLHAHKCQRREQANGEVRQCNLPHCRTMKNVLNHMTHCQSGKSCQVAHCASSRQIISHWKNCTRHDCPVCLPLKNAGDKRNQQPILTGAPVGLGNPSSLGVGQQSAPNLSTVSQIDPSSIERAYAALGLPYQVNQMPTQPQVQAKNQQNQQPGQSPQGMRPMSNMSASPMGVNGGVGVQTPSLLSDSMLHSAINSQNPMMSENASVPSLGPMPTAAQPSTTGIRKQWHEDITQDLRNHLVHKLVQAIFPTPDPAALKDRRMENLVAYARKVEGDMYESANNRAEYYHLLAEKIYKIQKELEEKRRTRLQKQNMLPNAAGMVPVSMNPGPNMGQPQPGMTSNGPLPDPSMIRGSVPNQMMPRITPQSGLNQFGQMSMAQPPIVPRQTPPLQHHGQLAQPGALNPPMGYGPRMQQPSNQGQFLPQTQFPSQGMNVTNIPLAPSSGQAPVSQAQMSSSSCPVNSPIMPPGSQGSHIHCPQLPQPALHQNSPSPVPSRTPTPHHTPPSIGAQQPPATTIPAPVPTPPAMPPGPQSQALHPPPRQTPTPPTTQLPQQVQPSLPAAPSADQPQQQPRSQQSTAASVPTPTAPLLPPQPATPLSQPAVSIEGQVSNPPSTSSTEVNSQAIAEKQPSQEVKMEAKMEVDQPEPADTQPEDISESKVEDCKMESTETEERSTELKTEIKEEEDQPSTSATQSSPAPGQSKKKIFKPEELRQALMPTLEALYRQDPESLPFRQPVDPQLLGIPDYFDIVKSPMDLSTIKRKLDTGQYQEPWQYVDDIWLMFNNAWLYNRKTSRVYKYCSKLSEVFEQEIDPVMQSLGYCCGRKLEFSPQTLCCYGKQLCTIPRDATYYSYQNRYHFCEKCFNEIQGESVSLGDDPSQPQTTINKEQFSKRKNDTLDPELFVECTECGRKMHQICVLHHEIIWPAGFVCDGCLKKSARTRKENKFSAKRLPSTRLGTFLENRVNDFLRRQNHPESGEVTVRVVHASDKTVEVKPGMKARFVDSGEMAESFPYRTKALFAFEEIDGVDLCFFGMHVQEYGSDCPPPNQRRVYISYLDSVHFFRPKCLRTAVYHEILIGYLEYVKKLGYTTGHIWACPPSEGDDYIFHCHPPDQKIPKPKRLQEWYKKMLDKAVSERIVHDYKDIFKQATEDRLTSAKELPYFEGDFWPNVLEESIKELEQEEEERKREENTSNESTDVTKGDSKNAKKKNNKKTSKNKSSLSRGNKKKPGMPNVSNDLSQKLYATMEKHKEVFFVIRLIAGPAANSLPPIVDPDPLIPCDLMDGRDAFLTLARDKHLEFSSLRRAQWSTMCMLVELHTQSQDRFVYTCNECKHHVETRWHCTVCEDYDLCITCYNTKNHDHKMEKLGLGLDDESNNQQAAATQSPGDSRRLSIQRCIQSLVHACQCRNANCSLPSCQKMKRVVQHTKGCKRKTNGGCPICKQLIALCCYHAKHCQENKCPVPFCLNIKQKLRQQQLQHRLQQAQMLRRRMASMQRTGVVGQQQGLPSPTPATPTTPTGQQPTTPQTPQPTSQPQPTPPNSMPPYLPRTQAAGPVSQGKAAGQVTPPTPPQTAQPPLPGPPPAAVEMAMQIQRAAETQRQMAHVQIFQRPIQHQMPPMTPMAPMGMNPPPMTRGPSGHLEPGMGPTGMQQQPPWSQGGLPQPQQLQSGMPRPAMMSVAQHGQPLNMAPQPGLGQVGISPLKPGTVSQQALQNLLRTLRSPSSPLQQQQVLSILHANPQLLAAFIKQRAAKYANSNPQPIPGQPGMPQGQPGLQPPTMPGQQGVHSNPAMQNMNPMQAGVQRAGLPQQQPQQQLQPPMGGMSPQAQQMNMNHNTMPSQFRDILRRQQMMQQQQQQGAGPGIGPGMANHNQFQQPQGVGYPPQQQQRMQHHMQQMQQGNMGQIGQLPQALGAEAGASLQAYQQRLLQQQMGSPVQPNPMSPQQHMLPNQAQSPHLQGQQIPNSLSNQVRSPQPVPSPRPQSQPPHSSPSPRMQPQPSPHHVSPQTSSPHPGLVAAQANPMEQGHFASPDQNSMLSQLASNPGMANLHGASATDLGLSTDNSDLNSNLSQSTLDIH
Histone acetyltransferase KAT2B (Homo sapiens), sequence (Q92831 whole entry, looked up, the tested form may be a part): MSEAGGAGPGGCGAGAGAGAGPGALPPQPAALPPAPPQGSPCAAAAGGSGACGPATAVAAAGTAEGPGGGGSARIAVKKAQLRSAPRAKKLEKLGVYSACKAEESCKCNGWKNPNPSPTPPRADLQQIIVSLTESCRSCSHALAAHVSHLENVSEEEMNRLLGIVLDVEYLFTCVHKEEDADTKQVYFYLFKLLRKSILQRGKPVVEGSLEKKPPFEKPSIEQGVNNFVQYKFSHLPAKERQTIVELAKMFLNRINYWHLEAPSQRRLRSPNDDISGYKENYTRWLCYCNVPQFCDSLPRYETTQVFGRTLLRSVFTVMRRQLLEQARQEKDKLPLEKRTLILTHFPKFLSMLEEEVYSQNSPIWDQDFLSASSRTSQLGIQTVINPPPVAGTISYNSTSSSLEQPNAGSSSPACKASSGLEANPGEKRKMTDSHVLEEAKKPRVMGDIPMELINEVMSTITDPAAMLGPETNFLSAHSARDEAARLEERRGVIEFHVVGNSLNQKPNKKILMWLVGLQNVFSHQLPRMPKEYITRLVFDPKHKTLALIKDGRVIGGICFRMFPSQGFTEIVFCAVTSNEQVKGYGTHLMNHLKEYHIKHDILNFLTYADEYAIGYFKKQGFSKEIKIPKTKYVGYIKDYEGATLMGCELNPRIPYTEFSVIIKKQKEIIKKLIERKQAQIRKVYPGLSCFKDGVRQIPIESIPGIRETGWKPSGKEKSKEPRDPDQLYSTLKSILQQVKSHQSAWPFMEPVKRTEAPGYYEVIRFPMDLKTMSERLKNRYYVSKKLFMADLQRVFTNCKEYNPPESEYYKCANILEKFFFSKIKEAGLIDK

Row | SMILES | inhibition [1] [%] | inhibition [2] [%] | inhibition [3] [%] | inhibition [4] [%] | Activity [5] [%] | Activity [6] [%]
1 | CC(C)=NNc1nc(-c2ccc(F)cc2)cs1 | 34 | 0 |  |  |  | 
2 | Clc1ccc(-c2csc(N/N=C\c3cccnc3)n2)cc1 | 28 | 17 |  |  |  | 
3 | CC(C)=NNc1nc(-c2ccc(Cl)cc2)cc(=O)[nH]1 | 7 |  |  |  |  | 
4 | Nc1nc(-c2ccccc2)cs1 | 4 | 3 |  |  |  | 
5 | CCCC/C(C)=N/Nc1nc(-c2ccc(Cl)cc2)cs1 | 0 | 8 |  |  |  | 
6 | C/C(=N/Nc1nc(-c2ccc(Cl)cc2)cs1)C1c2ccccc2-c2ccc(C(=O)O)cc21 (stereo unspecified) | 37 | 14 |  |  |  | 
7 | Clc1ccc(-c2csc(N/N=C\c3ccncc3)n2)cc1 | 37 | 13 |  |  |  | 
8 | Clc1ccc(-c2csc(N/N=C\c3ccc4c(c3)OCO4)n2)cc1 | 11 | 0 |  |  |  | 
9 | CC(C)=NNc1nc(-c2ccc(Cl)cc2)cs1 | 31 | 1 | 60 | 45 |  | 
10 | C=CCC/C(C)=N/Nc1nc(-c2ccc(Cl)cc2)cs1 | 32 | 12 |  |  |  | 
11 | O=c1cc(-c2ccccc2)nc(NN=C2CCCC2)[nH]1 | 3 |  |  |  |  | 
12 | NNc1nc(-c2ccccc2)cs1 | 5 | 16 |  |  |  | 
13 | C/C(=N/Nc1nc(-c2ccc(Cl)cc2)cs1)c1ccco1 | 26 | 2 |  |  |  | 
14 | CC/C(C)=N/Nc1nc(-c2ccc(Cl)cc2)cs1 | 33 | 8 |  |  |  | 
15 | COc1cccc(-c2csc(NN=C(C)C)n2)c1 | 30 | 4 |  |  |  | 
16 | CC(C)=NNc1nc(-c2cc3ccccc3oc2=O)cs1 | 32 | 12 | 56 | 46 |  | 
17 | O=c1cc(-c2cccc([N+](=O)[O-])c2)nc(NN=C2CCCC2)[nH]1 | 9 |  |  |  |  | 
18 | CCC(C)/C(C)=N/Nc1nc(-c2ccc(Cl)cc2)cs1 (stereo unspecified) | 2 | 9 |  |  |  | 
19 | CCOC(=O)c1csc(NN=C2CCCC2)n1 | 19 | 5 |  |  |  | 
20 | CC(C)=NNc1nc(C)cs1 | 13 | 3 |  |  |  | 
21 | CCC(CC)=NNc1nc(-c2ccc(Cl)cc2)cs1 | 35 | 10 |  |  |  | 
22 | CC(C)=NNc1nc(-c2ccccc2)c(C)s1 | 20 | 5 |  |  |  | 
23 | CCOC(=O)c1csc(NN=C(C)C)n1 | 22 | 0 |  |  |  | 
24 | C/C(=N/Nc1nc(-c2ccc(Cl)cc2)cs1)c1ccncc1 | 36 | 10 |  |  |  | 

Row | SMILES | inhibition [1] [%] | inhibition [2] [%] | inhibition [3] [%] | inhibition [4] [%] | Activity [5] [%] | Activity [6] [%]
25 | CC(C)=NNc1nc(-c2cccc([N+](=O)[O-])c2)cc(=O)[nH]1 | 4 |  |  |  |  | 
26 | CC(C)=NN=C1NC(=O)CS1 | 14 | 7 |  |  |  | 
27 | CCCCCC/C(C)=N/Nc1nc(-c2ccc(Cl)cc2)cs1 | 8 | 10 |  |  |  | 
28 | Nc1nc(-c2ccc(Cl)cc2)cs1 | 31 | 0 |  |  |  | 
29 | C/C(=N/Nc1nc(-c2ccc(Cl)cc2)cs1)C1CCCCC1 | 3 | 8 |  |  |  | 
30 | CC(C)=NNc1nc(-c2ccc(Br)cc2)cs1 | 42 | 13 | 63 | 53 |  | 
31 | Cc1sc(NN=C2CCCC2)nc1-c1ccccc1 | 2 | 2 |  |  |  | 
32 | O=c1cc(-c2ccc(Br)cc2)nc(NN=C2CCCC2)[nH]1 | 9 |  |  |  |  | 
33 | CCC/C(C)=N/Nc1nc(-c2ccc(Cl)cc2)cs1 | 19 | 7 |  |  |  | 
34 | Cc1csc(NN=C2CCCC2)n1 | 0 | 30 |  |  |  | 
35 | Clc1ccc(-c2csc(N/N=C\c3cccs3)n2)cc1 | 13 | 4 |  |  |  | 
36 | CC(C)=NNc1nc(-c2ccccc2)cs1 | 14 | 0 |  |  |  | 
37 | CCCCC/C(C)=N/Nc1nc(-c2ccc(Cl)cc2)cs1 | 5 | 16 |  |  |  | 
38 | CC(C)=NNc1nc(-c2ccc(Cl)cc2Cl)cs1 | 30 | 16 |  |  |  | 
39 | C/C(=N/Nc1nc(-c2ccc(Cl)cc2)cs1)c1nccs1 | 46 | 10 | 67 | 55 |  | 
40 | O=C1CSC(NN=C2CCCC2)=N1 | 0 | 1 |  |  |  | 
41 | COc1ccc(-c2csc(NN=C(C)C)n2)cc1 | 21 | 5 |  |  |  | 
42 | CC(C)=NNc1nc(-c2ccccc2)cc(=O)[nH]1 | 4 |  |  |  |  | 
43 | O=c1cc(-c2ccc(Cl)cc2)nc(NN=C2CCCC2)[nH]1 | 31 | 10 | 54 | 46 |  | 
44 | Clc1ccc(-c2csc(NN=C3CCCC3)n2)c(Cl)c1 | 30 | 21 |  |  |  | 
45 | CCOC(=O)c1csc(N/N=C2/CCC(C)C2)n1 (stereo unspecified) | 22 | 8 |  |  |  | 
46 | CC(C)=NNc1nc(-c2ccc(Br)cc2)cc(=O)[nH]1 | 9 |  |  |  |  | 
47 | Clc1ccc(-c2csc(N/N=C\c3ccco3)n2)cc1 | 15 | 9 |  |  |  | 

Continued, in another order:

Row | inhibition [1] [%] | inhibition [2] [%] | inhibition [3] [%] | inhibition [4] [%] | SMILES | Activity [5] [%] | Activity [6] [%]
48 | 1 | 11 |  |  | C/C(=N/Nc1nc(-c2ccc(Cl)cc2)cs1)c1cccnc1 |  | 
49 | 20 | 0 |  |  | Clc1ccc(-c2csc(NN=C3CCCCCC3)n2)cc1 |  | 
50 | 28 | 5 |  |  | COc1ccc(-c2csc(N/N=C3/CCC(C)C3)n2)cc1 (stereo unspecified) |  | 
51 | 27 | 0 |  |  | COc1ccc(-c2csc(N/N=C3\CCC[C@@H](C)C3)n2)cc1 |  | 
52 | 41 | 8 | 64 | 55 | CC1CC/C(=N/Nc2nc(-c3ccc(Cl)cc3)cc(=O)[nH]2)C1 (stereo unspecified) |  | 
53 | 27 | 0 |  |  | C[C@@H]1CCC/C(=N/Nc2nc(-c3ccc(Cl)cc3)cs2)C1 |  | 
54 | 35 | 6 |  |  | CC1CC/C(=N/Nc2nc(-c3ccc(C#N)cc3)cs2)C1 (stereo unspecified) |  | 
55 | 0 | 0 |  |  | CC1(C)C=C/C(=N\Nc2nc(-c3ccc(Cl)cc3)cs2)CC1 |  | 
56 | 14 | 18 |  |  | CC1CC/C(=N/Nc2nc(-c3ccc(F)cc3F)cs2)C1 (stereo unspecified) |  | 
57 | 25 | 10 |  |  | CC(C)=NNc1nc(-c2ccc3ccccc3c2)cs1 |  | 
58 | 19 | 8 |  |  | c1ccc2cc(-c3csc(NN=C4CCCC4)n3)ccc2c1 |  | 
59 | 16 | 7 |  |  | C/C(=N/Nc1nc(-c2ccc(Cl)cc2)cs1)c1ccc2ccccc2c1 |  | 
60 | 9 | 0 |  |  | CC1CCC/C(=N/Nc2nc(-c3ccc(Cl)cc3)cs2)C1 (stereo unspecified) |  | 
61 | 34 | 1 | 61 | 47 | Clc1ccc(-c2csc(NN=C3CCCC3)n2)cc1 |  | 
62 | 16 | 0 |  |  | COc1ccc(-c2csc(NN=C3CCCCCC3)n2)cc1 |  | 
63 | 26 | 5 |  |  | C/C(=N/Nc1nc(-c2ccc(Cl)cc2)cs1)c1cccs1 |  | 
64 | 27 | 0 |  |  | CC1CC/C(=N/Nc2nc(-c3ccc(Cl)cc3)cs2)C1 (stereo unspecified) | 11.5 | 29

Row | inhibition [1] [%] | inhibition [2] [%] | inhibition [3] [%] | inhibition [4] [%] | SMILES | Activity [5] [%] | Activity [6] [%]
65 | 15 | 3 |  |  | Cc1sc(N/N=C2/CCC(C)C2)nc1-c1ccccc1 (stereo unspecified) |  | 
66 | 33 | 11 | 57 | 47 | COc1ccc(-c2csc(NN=C3CCCC3)n2)cc1 |  | 
67 | 31 | 11 | 62 | 51 | COc1cccc(-c2csc(NN=C3CCCC3)n2)c1 |  | 
68 | 7 | 9 |  |  | C/C(=N/Nc1nc(-c2ccc(Cl)cc2)cs1)c1ccccc1 |  | 
69 | 37 | 15 | 54 | 56 | c1ccc(-c2csc(NN=C3CCCC3)n2)cc1 |  | 
70 | 32 | 2 |  |  | COc1ccc(-c2csc(N/N=C3/CCCC3C)n2)cc1 (stereo unspecified) |  | 
71 | 15 | 6 |  |  | Clc1ccc(-c2csc(NN=C3CCCCCCC3)n2)cc1 |  | 
72 | 19 | 4 |  |  | COc1ccc(-c2csc(N/N=C3/CCCC(C)C3)n2)cc1 (stereo unspecified) |  | 
73 | 0 |  |  |  | CC1CC/C(=N/Nc2nc(-c3ccccc3)cc(=O)[nH]2)C1 (stereo unspecified) |  | 
74 | 12 |  |  |  | CC1CC/C(=N/Nc2nc(-c3ccc(Br)cc3)cc(=O)[nH]2)C1 (stereo unspecified) |  | 
75 | 20 | 0 |  |  | CC(C)=NNc1nc(-c2ccc(-c3ccccc3)cc2)cs1 |  | 
76 | 14 |  |  |  | CC1CC/C(=N/Nc2nc(-c3cccc([N+](=O)[O-])c3)cc(=O)[nH]2)C1 (stereo unspecified) |  | 
77 | 5 | 8 |  |  | CC1CC/C(=N/Nc2nc(-c3ccc(F)cc3)cs2)C1 (stereo unspecified) |  | 
78 | 9 | 0 |  |  | Clc1ccc(-c2csc(N/N=C\c3cccc4ccccc34)n2)cc1 |  | 
79 | 33 | 2 |  |  | CC1CCC/C1=N/Nc1nc(-c2ccc(Cl)cc2)cs1 (stereo unspecified) |  | 
80 | 44 | 15 | 60 | 51 | O=[N+]([O-])c1cccc(-c2csc(NN=C3CCCC3)n2)c1 |  | 
81 | 4 | 0 |  |  | CC1CC/C(=N/Nc2nc(-c3ccc4ccccc4c3)cs2)C1 (stereo unspecified) |  | 

From ChEMBL document CHEMBL3259575, “Evaluation of a large library of (thiazol-2-yl)hydrazones and analogues as histone acetyltransferase inhibitors: enzyme and cellular studies” (2014)
